For experiment [1], the target named is T1, Tyrosine-protein phosphatase non-receptor type 2 (Homo sapiens, UniProt P17706).
T1 sequence (P17706 whole entry): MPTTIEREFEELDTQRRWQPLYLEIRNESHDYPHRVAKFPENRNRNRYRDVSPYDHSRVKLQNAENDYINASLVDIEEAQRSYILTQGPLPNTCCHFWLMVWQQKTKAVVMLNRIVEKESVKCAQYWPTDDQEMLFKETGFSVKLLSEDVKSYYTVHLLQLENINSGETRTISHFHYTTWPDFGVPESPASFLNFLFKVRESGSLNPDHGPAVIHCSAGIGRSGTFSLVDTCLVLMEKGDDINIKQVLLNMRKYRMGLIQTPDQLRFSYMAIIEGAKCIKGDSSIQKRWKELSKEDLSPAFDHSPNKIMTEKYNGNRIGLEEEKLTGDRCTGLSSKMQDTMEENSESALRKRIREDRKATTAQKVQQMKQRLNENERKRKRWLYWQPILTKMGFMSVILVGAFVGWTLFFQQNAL
The experiment is described as follows: Inhibition of human recombinant GST-tagged TCPTP (catalytic domain […] residues) expressed in Escherichia coli BL21 (DE3) using pNPP as substrate measured for 2 mins by colorimetric analysis.

Experiment [2] addresses T2, M-phase inducer phosphatase 2 (Homo sapiens, UniProt P30305).
T2 sequence (P30305 whole entry): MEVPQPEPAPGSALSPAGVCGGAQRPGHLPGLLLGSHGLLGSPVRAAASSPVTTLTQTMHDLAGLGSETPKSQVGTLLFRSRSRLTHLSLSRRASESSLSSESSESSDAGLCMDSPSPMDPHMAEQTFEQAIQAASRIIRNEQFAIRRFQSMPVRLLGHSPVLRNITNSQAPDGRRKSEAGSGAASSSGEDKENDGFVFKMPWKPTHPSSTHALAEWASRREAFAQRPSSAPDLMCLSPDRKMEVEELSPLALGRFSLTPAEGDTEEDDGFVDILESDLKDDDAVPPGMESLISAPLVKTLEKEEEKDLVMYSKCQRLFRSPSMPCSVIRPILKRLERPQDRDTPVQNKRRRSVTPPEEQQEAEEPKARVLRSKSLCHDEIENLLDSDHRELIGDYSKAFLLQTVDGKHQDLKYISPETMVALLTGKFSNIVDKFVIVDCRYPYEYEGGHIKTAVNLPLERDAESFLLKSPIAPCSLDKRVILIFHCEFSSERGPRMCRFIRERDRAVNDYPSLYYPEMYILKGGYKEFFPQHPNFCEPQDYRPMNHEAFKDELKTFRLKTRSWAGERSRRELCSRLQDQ
The experiment is described as follows: Inhibition of human recombinant GST-tagged CDC25B expressed in Escherichia coli BL21 (DE3) using pNPP as substrate measured for 2 mins by colorimetric analysis. In short, it runs like this:
(§1)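 pNPP hydrolysis assay. IC50 was derived by regression analysis and given as mean ± SD of three replications.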

Experiment [3] has as its target Tyrosine-protein phosphatase non-receptor type 6 (Homo sapiens, UniProt P29350). Description: Inhibition of human recombinant GST-tagged SHP1 (catalytic domain 244 to 570 residues) expressed in Escherichia coli BL21 (DE3) using pNPP as substrate measured for 2 mins by colorimetric analysis. In outline:
as §1

Experiment [4] has as its target T3, Tyrosine-protein phosphatase non-receptor type 11 (Homo sapiens, UniProt Q06124).
T3 sequence (Q06124 whole entry): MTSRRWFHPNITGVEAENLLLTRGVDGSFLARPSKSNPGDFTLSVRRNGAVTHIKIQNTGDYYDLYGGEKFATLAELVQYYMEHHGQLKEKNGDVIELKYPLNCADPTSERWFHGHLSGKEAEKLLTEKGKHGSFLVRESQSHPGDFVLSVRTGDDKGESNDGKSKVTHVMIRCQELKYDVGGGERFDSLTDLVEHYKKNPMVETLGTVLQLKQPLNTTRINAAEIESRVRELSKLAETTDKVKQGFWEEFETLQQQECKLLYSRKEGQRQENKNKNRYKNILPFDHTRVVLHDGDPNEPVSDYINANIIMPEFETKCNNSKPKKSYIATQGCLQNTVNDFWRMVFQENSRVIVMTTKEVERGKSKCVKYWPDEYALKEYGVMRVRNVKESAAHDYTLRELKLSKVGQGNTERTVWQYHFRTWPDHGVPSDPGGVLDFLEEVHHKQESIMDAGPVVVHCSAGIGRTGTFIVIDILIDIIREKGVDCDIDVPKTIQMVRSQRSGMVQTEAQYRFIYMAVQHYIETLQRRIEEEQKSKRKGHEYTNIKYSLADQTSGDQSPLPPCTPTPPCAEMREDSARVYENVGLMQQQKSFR
The experiment is described as follows: Inhibition of human recombinant GST-tagged SHP2 (catalytic domain […] residues) expressed in Escherichia coli BL21 (DE3) using pNPP as substrate measured for 2 mins by colorimetric analysis. In outline: as §1

Experiment [5] has as its system Staphylococcus aureus. The experiment is described as follows: Antibacterial activity against Staphylococcus aureus RN4220 assessed as reduction in bacterial cell growth incubated for 24 hrs by ELISA. Type of experiment: functional. The note with it: RN4220, 24 h. In short, it runs like this: (§2)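 MICs determined by serial dilution in 96-well microtiter plates. The strain panel included Gram-positive S. aureus strains and multidrug-resistant clinical isolates. Gatifloxacin, moxifloxacin, norfloxacin and oxacillin served as antibacterial positive controls.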
A general note: An ELISA detects its analyte on a solid surface through an enzyme-linked reagent.

The subject of experiment [6] is Staphylococcus aureus. The experiment is described as follows: Antibacterial activity against Staphylococcus aureus KCTC209 assessed as reduction in bacterial cell growth incubated for 24 hrs by ELISA. Type of experiment: functional. The following applies: KCTC209, 24 h. In outline: as §2
For experiment [7], the system named is Staphylococcus aureus. The experiment is described as follows: Antibacterial activity against Staphylococcus aureus KCTC503 assessed as reduction in bacterial cell growth incubated for 24 hrs by ELISA. Type of experiment: functional. The note with it: KCTC503, 24 h. In outline:
as §2

In another experiment the test system is Streptococcus mutans. The experiment is described as follows: Antibacterial activity against Streptococcus mutans KCTC3289 assessed as reduction in bacterial cell growth incubated for 24 hrs by ELISA. Format: functional. The following applies: KCTC3289, 24 h. In short, it runs like this: (§3)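 MIC determined by serial dilution in 96-well microtiter plates. Strains used were E. coli 1924 and P. aeruginosa 2742 (Gram-negative), S. mutans 3289 (Gram-positive) and the fungus C. albicans 7535. Gatifloxacin, moxifloxacin, norfloxacin and oxacillin served as antibacterial reference agents, and fluconazole as the antifungal reference.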

For the next experiment, the system named is Escherichia coli. Description: Antibacterial activity against Escherichia coli 1924 assessed as reduction in bacterial cell growth incubated for 24 hrs by ELISA. Format: functional. The following applies: Escherichia coli, 1924, 24 h. In short, it runs like this: as §3
Experiment [8] deals with Staphylococcus aureus. The experiment is described as follows: Antibacterial activity against Methicillin-resistant Staphylococcus aureus CCARM 3167 assessed as reduction in bacterial cell growth incubated for 24 hrs by ELISA. Format: functional. The note with it: CCARM 3167, 24 h. In outline:
as §2

Experiment [9] has as its system Staphylococcus aureus. The experiment is described as follows: Antibacterial activity against Quinolone-resistant Staphylococcus aureus CCARM 3505 assessed as reduction in bacterial cell growth incubated for 24 hrs by ELISA. The note with it: CCARM 3505, 24 h. Format: functional. In outline:
as §2

The test system of experiment [10] is Staphylococcus aureus. The experiment is described as follows: Antibacterial activity against Quinolone-resistant Staphylococcus aureus CCARM 3519 assessed as reduction in bacterial cell growth incubated for 24 hrs by ELISA. Format: functional. The following applies: CCARM 3519, 24 h. In short, it runs like this:
as §2

For experiment [11], the species on record is Homo sapiens. Description: Selectivity ratio of IC50 for human recombinant GST-tagged TCPTP to IC50 for human recombinant GST-tagged PTP1B.
The species named for experiment [12] is Homo sapiens. Description: Selectivity ratio of IC50 for human recombinant GST-tagged SHP1 to IC50 for human recombinant GST-tagged PTP1B.
Experiment [13] is filed under the species Homo sapiens. The experiment is described as follows: Selectivity ratio of IC50 for human recombinant GST-tagged SHP2 to IC50 for human recombinant GST-tagged PTP1B.

In ChEMBL document CHEMBL4346701, “Synthesis and biological evaluation of tryptophan-derived rhodanine derivatives as PTP1B inhibitors and anti-bacterial agents” (Eur J Med Chem, 2019) one finds IC50, MIC and Ratio IC50 data, which are given here for 3 compounds.

Values after ≈ are worked out from the molar mass of the structure shown.

Tyrosine-protein phosphatase non-receptor type 6, sequence (P29350 whole entry, the tested form may be a part): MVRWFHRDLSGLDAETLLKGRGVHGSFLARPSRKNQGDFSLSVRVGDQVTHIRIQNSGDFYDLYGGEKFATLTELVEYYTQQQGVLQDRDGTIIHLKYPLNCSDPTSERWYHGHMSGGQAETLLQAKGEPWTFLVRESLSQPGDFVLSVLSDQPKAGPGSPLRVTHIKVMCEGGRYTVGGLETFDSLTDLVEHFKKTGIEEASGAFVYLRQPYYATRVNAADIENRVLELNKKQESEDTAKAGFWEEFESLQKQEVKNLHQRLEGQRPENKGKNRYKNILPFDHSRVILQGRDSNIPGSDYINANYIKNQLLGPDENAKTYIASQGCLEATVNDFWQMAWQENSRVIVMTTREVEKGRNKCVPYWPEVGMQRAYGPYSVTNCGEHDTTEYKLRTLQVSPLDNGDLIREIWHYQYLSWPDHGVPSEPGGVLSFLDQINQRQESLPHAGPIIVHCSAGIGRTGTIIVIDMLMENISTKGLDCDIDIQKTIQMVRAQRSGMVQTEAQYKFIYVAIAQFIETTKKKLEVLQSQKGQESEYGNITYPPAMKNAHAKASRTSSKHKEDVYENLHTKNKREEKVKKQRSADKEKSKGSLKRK

`O=C(O)C(Cc1c[nH]c2ccccc12)N1C(=O)/C(=C/c2ccc3cc(OCc4ccc(Br)cc4)ccc3c2)SC1=S` (stereo not given): the IC50 (in general, the midpoint of a concentration-inhibition curve) is 0.78 µM in [1], 0.32 µM in experiment [2], 1.11 µM in [3] and 3.8 µM in [4]. In addition, the MIC (commonly the smallest concentration in the dilution series that meets the test's criterion for growth inhibition) was found to be 2 mg/L (≈ 3.11 µM) in the experiment with Staphylococcus aureus [5]; 2 mg/L (≈ 3.11 µM) with Staphylococcus aureus [6]; 4 mg/L (≈ 6.22 µM) with Staphylococcus aureus [7]; 8 mg/L (≈ 12.4 µM) in the experiment with Streptococcus mutans; 8 mg/L (≈ 12.4 µM) in the experiment on Escherichia coli; 4 mg/L (≈ 6.22 µM) in the experiment on Staphylococcus aureus [8]. Moreover, the MIC in the experiment with Staphylococcus aureus [9] and in the experiment on Staphylococcus aureus [10] was 4 mg/L (≈ 6.22 µM) throughout. The Ratio IC50 in the experiment listed under Homo sapiens [11] is 2 to 3; in the experiment filed under Homo sapiens [12], 3 to 6; in the experiment listed under Homo sapiens [13] it was 9 to 10.
For the compound `Cc1ccc(COc2ccc3cc(/C=C4\SC(=S)N(C(Cc5c[nH]c6ccccc56)C(=O)O)C4=O)ccc3c2)cc1` (stereo not given), the IC50 in experiment [1] came to 1.69 µM; in experiment [2], 0.83 µM; in [3] it was 3.99 µM; in [4], 5.81 µM. Also, the MIC in the experiment on Staphylococcus aureus [5], with Staphylococcus aureus [6], with Staphylococcus aureus [7], in the experiment with Streptococcus mutans, with Escherichia coli and in the experiment with Staphylococcus aureus [8] was 2 mg/L (≈ 3.46 µM) each time. In addition, the MIC with Staphylococcus aureus [9] and with Staphylococcus aureus [10] was 2 mg/L (≈ 3.46 µM) in each case. The results for the Ratio IC50 in the experiment filed under Homo sapiens [11], in the experiment filed under Homo sapiens [12] and in the experiment listed under Homo sapiens [13] were 2 to 3, 3 to 6 and 9 to 10, respectively.
As to `O=C(O)C(Cc1c[nH]c2ccccc12)N1C(=O)/C(=C/c2ccc3cc(OCc4ccc(Cl)cc4Cl)ccc3c2)SC1=S` (stereo not given), the IC50 in experiment [1] amounted to 1.83 µM; in [2], 0.49 µM; in [3], 2.95 µM; in experiment [4] it was 6.93 µM. Also, the MIC was 2 mg/L (≈ 3.16 µM) with Staphylococcus aureus [5]; 4 mg/L (≈ 6.31 µM) with Staphylococcus aureus [6]; 4 mg/L (≈ 6.31 µM) with Staphylococcus aureus [7]; 4 mg/L (≈ 6.31 µM) in the experiment on Streptococcus mutans; 8 mg/L (≈ 12.6 µM) in the experiment on Escherichia coli; 4 mg/L (≈ 6.31 µM) in the experiment on Staphylococcus aureus [8]. The MIC with Staphylococcus aureus [9] stood at 4 mg/L (≈ 6.31 µM); in the experiment with Staphylococcus aureus [10] it was 8 mg/L (≈ 12.6 µM). Besides, the Ratio IC50 lay in the range of 2 to 3 in the experiment filed under Homo sapiens [11], 3 to 6 in the experiment listed under Homo sapiens [12] and 9 to 10 in the experiment listed under Homo sapiens [13].
